This is a sample that favours compounds with a hit; in the whole collection about 1.4% have one here.
IDE act: activators of human insulin-degrading enzyme in cells | HEK cells, FAbeta-B cleavage, fluorescence polarization; 0% vehicle, 100% cell-free pure enzyme wells | P14735 | activation, % at 5.96 µM | 340,000 tested, 0.073% active;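 active = activation above the mean of all tested compounds plus 3 SD, set per screening campaign, cut at about 17% in these data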
Target sequence (P14735 whole entry, looked up): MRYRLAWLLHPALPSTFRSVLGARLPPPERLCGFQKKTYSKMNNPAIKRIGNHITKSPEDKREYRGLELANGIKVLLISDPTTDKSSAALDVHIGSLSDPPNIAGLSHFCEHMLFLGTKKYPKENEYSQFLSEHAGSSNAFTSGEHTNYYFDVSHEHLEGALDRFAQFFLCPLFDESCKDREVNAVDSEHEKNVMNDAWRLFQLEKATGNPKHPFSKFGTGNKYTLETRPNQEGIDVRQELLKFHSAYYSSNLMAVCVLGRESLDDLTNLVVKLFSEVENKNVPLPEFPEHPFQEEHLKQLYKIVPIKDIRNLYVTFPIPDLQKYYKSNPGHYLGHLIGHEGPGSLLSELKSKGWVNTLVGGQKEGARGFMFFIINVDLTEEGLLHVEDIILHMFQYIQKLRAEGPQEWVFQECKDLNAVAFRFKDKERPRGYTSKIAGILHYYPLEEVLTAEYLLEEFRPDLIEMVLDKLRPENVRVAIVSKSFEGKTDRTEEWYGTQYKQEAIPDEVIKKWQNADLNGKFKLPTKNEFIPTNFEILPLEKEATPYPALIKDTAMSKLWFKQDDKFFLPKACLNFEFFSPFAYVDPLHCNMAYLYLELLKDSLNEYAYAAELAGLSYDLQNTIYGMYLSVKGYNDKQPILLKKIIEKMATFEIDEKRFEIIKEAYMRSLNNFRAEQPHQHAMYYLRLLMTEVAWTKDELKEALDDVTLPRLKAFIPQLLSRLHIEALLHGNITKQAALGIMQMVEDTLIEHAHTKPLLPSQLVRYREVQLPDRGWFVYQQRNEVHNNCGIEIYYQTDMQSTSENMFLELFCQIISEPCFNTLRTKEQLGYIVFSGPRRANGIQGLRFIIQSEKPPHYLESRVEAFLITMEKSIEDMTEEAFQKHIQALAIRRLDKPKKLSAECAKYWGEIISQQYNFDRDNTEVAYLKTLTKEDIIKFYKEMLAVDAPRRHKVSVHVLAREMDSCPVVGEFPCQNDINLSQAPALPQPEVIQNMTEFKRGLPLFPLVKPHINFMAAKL
Efflux pump mplx: blocks antifungal efflux pumps in multiplex yeast assay; AID 485275; 330,000 tested, 0.44% active; S. cerevisiae Candida pump triplex, Nile Red efflux; inhibition, % at 10 µM;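 active = plate passing quality check with inhibition over a set limit, or well fluorescence over plate mean plus 4 SD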;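 note: Nile Red retained in pooled yeast measured as flow cytometry median fluorescence; 0% = buffer negative control and 100% = Enniatin B positive control; higher means more Nile Red kept so more efflux inhibition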
IDE inh: cellular human IDE inhibition. P14735. HEK cells, FAbetaB cleavage, fluorescence polarization. AID 434962. inhibition, % at 5.59 µM. 320,000 tested, 0.41% active;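 active = percent inhibition above the average of all tested compounds plus 3 SD, set per screening campaign, cut at about 16% in these data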;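 note: IDE supplied by intact live HEK cells; FP after avidin binding of uncleaved biotin substrate so inhibition keeps polarization high; 0% = DMSO wells and 100% = 60 µM reference IDE inhibitor Ii1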
TbMetRS inhib: blocks T. brucei methionyl-tRNA synthetase activity; purified T. brucei MetRS, ATP depletion, Kinase-Glo luminescence; inhibition, % at 11.9 µM; 360,000 tested, 0.4% active;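 active = inhibition above a per-plate cutoff of the control wells' mean inhibition plus 3 SD, cut at about 5.5% in these data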;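 note: 0% = DMSO wells median and 100% = median of wells with control inhibitor compound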
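Test system – parasite MetRS enzyme · Reagent – substrates ATP, L-methionine and bulk Escherichia coli tRNA · Doses – 11.9 µM compound single dose, 0.9% DMSO · Times – 15 min enzyme-compound preincubation, 2 h reaction, 10 min detection, 25 °C · Signal – Kinase-Glo luminescence, ATP depletion format · Controls – DMSO-only wells as low control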
HDAC3 inhib: human HDAC3 inhibition. O15379. recombinant HDAC3, fluorogenic peptide/trypsin coupled, fluorescence. inhibition, % at 8.3 µM. 320,000 tested, 0.15% active. AID 2718; in the data active = inhibition above about 26%, passing the limit was not always enough; inconclusive = no clear call, values can overlap the other calls
CR mimetic SO: yeast age-related superoxide inhibition as caloric restriction mimetic; S. cerevisiae aged cells, superoxide DHE fluorescence; stronger effect = lower value; superoxide response (% of plate mean), % at 10 µM; 330,000 tested, 0.18% active; AID 2690;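 active = superoxide response under a set limit, about three screen SD below normal, cut at about 65% in these data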;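 note: yeast aged for seven days with compound at 30 °C before DHE staining; 100% = average MFI of all compound-treated wells on the plate with controls excluded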
Yeast cmpd fluor: counter-screen for efflux pump inhibitors: compound fluorescence; shares compounds with Efflux pump mplx; S. cerevisiae AD/pABC3, flow cytometry; fluorescence ratio to DMSO, % at 10 µM; 1,700 tested, 4% active; AID 588517;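 active = fluorescence ratio to DMSO above its plate's cutoff, the plate mean ratio plus 5 SD, cut at about 210% in these data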;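 note: unstained yeast with no Nile Red so the signal is compound autofluorescence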
CaMdr1 efflux inh: inhibitors of Candida albicans Mdr1 efflux pump. inhibition, % at 10 µM. shares compounds with Efflux pump mplx. AID 588518. 1,700 tested, 1% active. S. cerevisiae AD/CaMDR1, Nile Red efflux, flow cytometry; in the data active = inhibition above about 26%;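 note: 0% = DMSO vehicle and 100% = reference inhibitor; higher means more Nile Red retained so more efflux inhibition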
Cdr2 pump inh: blocks the Candida albicans Cdr2 efflux pump in yeast. shares compounds with Efflux pump mplx. S. cerevisiae AD/CaCDR2, Nile Red retention, flow cytometry. Nile Red retention ratio vs DMSO, % at 10 µM. 1,700 tested, 4% active; in the data active = Nile Red retention ratio vs DMSO above about 190%;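 note: higher ratio means more blocking of Cdr2 efflux of the dye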
Cdr1 pump inh: Candida Cdr1 efflux pump inhibition. AID 588522. S. cerevisiae AD/CaCDR1, Nile Red efflux, flow cytometry. 1,700 tested, 1% active. shares compounds with Efflux pump mplx. inhibition, % at 10 µM;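 active = inhibition above the screen-wide mean plus twice its standard deviation, cut at about 32% in these data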
Numbers without * were called inactive; ? = inconclusive; . = not tested or not shown; + = active, no number.

SMILES | IDE act | Efflux pump mplx | IDE inh | TbMetRS inhib | HDAC3 inhib | CR mimetic SO | Yeast cmpd fluor | CaMdr1 efflux inh | Cdr2 pump inh | Cdr1 pump inh
Cc1cccc(C)c1NC(=O)C1(C)CSCC(=O)N1Cc1cccc(C(F)(F)F)c1 (stereo unspecified) | . | . | . | 0 | . | . | . | . | . | .
CCc1ccc(-n2c(=O)c3ccccc3n(CC(=O)NCc3ccco3)c2=O)cc1 | 5 | 0.8* | 0 | -1 | 0 | 104 | 102 | 0 | 101 | 0
COc1ccc(Cn2nnc3c(=O)[nH]c(C4CCN(S(=O)(=O)c5ccc(C)cc5)CC4)nc32)cc1 | -4 | 0 | 8 | 0 | -4 | 88 | 112 | 0 | 110 | 0
CCCCCCCCNc1ccccc1S(=O)(=O)NCc1ccccc1 | 5 | 0 | . | -1 | . | 102 | . | . | . | .
CCOc1ccc(/C(O)=C2/C(=O)C(=O)N(CCN(C)C)C2c2ccccc2)cc1Cl (stereo unspecified) | 0 | 8.9* | 4 | 0 | -3 | 114 | 103 | 0 | 97 | 0
O=C(CCl)Nc1cccc(S(=O)(=O)N2CCCCCC2)c1 | 0 | 0 | 1 | 1 | -3 | 97 | . | . | . | .
CN1CCN(C(=O)CSc2ccc(C(F)(F)F)cc2[N+](=O)[O-])CC1 | -1 | 14* | -1 | 0 | 6 | 114 | 108 | 0 | 120 | 0
Cc1cccc(C(=O)Nc2nnc(SCC(=O)Nc3ccc4c(c3)oc3ccccc34)s2)c1 | -4 | 4.2* | 3 | 0 | -3 | 89 | 92 | 0 | 114 | 0
CCOc1ccc(C(=O)Nc2cccc(-c3cc4ccccc4oc3=O)c2)cc1[N+](=O)[O-] | 3 | 1.0* | 12 | -1 | 1 | 105 | 107 | 0 | 101 | 0
CCSc1cc(N2CCCC2)nc(-c2ccc(C)cc2)n1 | 1 | 0 | 1 | 0 | -1 | 81 | 110 | 0 | 104 | 0
O=C1/C(=C/c2cccs2)SC(=S)N1CCC(=O)N1CCCCC1CCO (stereo unspecified) | 6 | 0 | 6 | 0 | 2 | 86 | . | . | . | .
O=C1c2cc(Cl)ccc2OC2(CCNCC2)C12CC(c1ccc(Cl)cc1)=NO2 (stereo unspecified) | 4 | . | 1 | 0 | 2 | . | 121 | 1 | 114 | 0
COc1ccc(-n2c(SCC(=O)Nc3ncc(Cl)cc3Cl)nc3ccccc32)cc1 | . | 0.8* | 1 | . | 9 | 98 | 98 | 0 | 107 | 0
CCN(CC)C(=O)C1=C(C)N(Cc2ccc(OC)cc2)C(=O)C(CC(=O)NCc2cccs2)C1 (stereo unspecified) | . | . | . | -1 | . | . | . | . | . | .
COc1ccc(C(CNC(=O)C(Cc2ccccc2)NC(N)=O)N(C)C)cc1 (stereo unspecified) | 4 | 0 | 1 | 0 | 1 | 104 | . | . | . | .
CCc1nnc(NC(=O)COc2ccc3ccccc3c2)s1 | 0 | 0 | 6 | -1 | 8 | 109 | 114 | 0 | 106 | 0
C/C(=N\NC(=O)c1nnn(-c2nonc2N)c1COc1ccc(F)cc1)c1ccc(Cl)cc1 | 8 | 0 | 0 | -1 | -4 | 93 | 99 | 0 | 109 | 0
O=C(c1cc(-c2ccccc2Cl)nc2ccc(Br)cc12)N1CCN(c2ccccn2)CC1 | -3 | 5.3* | -6 | 0 | -5 | 105 | 91 | 0 | 92 | 0
O=C(Cc1ccc(F)cc1)OCC(=O)N1CCN(S(=O)(=O)c2ccc(Cl)cc2)CC1 | 2 | 0.5* | 3 | 0 | -1 | 125 | 105 | 0 | 95 | 0
CC1=NN2C(=N)/C(=C\c3ccc(SCc4ccccc4)o3)C(=O)N=C2S1 | 3 | 0 | -1 | 0 | -2 | 86 | . | . | . | .
CC(C)CCNC(=O)C1CCC(CNS(=O)(=O)c2ccc(Cl)cc2)CC1 (stereo unspecified) | 0 | 0 | . | 0 | -1 | 98 | . | . | . | .
CCc1ccc(O)c(N=Cc2cccc(C)c2O)c1 | 6 | 0 | 5 | 0 | . | 91 | . | . | . | .
Cc1nn(C)c(NC(=O)c2ccc(Cl)cc2Cl)c1Br | -2 | 0 | 3 | 1 | -5 | 81 | . | . | . | .
CC12CC3(C)CC(C)(C1)CC(C(=O)NCc1cccnc1)(C2)C3 | -2 | 0 | 0 | 1 | 9 | 100 | . | . | . | .
O=C(CSCc1ccccc1Cl)Nc1c[nH]c(=O)[nH]c1=O | 3 | 0 | -3 | 0 | . | 93 | . | . | . | .
SMILES | IDE act | Efflux pump mplx | IDE inh | TbMetRS inhib | HDAC3 inhib | CR mimetic SO | Yeast cmpd fluor | CaMdr1 efflux inh | Cdr2 pump inh | Cdr1 pump inh
O=S1(=O)c2ccccc2Nc2ccccc21 | 4 | 0 | 0 | -1 | -1 | 117 | . | . | . | .
C=CCNC(=S)NNC(=O)COc1ccc(Cl)cc1Cl | -20 | 15* | 0 | 3 | -3 | 106 | 104 | -1 | 98 | 0
N#Cc1c(-c2ccccc2)cc(-c2cccs2)nc1SCC(=O)O | 3 | 1.3* | 0 | 0 | -1 | 100 | 114 | 0 | 87 | 0
COCCN(C(=O)COC(=O)c1ccc(Cl)nc1)c1c(N)n(Cc2ccccc2)c(=O)[nH]c1=O | -2 | 0 | 10 | 0 | 3 | 103 | . | . | . | .
O=C1NC(=S)SC1=Cc1cccs1 | -1 | . | . | 0 | . | . | . | . | . | .
O=C(c1cccs1)c1no[n+]([O-])c1C(=O)c1cccs1 | -4 | 0.9* | 1 | 0 | 8 | 102 | 107 | 2 | 287* | 0
O=C(CSc1nc2ccccc2c(=O)n1-c1ccc(F)cc1F)Nc1ccc(N2CCOCC2)cc1 | 1 | 19* | 4 | 0 | 6 | 100 | 104 | 0 | 123 | 0
CCCc1c(C(=O)N/N=C/c2c(OC)ccc3ccccc23)nnn1-c1nonc1N | 5 | 0 | -3 | -1 | -6 | 81 | 104 | 0 | 103 | 0
COC(=O)c1ccccc1NC1OC(=O)c2ccccc21 (stereo unspecified) | 9 | 91* | -3 | 0 | 0 | 105 | 101 | 0 | 94 | 0
CCO[C@H]1C[C@@H](c2ccc(CC)cc2)N(S(=O)(=O)c2ccc(C)cc2)C2CC(c3ccc(CC)cc3)N(S(=O)(=O)c3ccc(C)cc3)CC21 (stereo partly specified) | . | . | . | -1 | . | . | . | . | . | .
O=C(O)Cn1c(=O)c2c(c3ccccc31)CCC2 | 0 | 0 | 6 | 0 | 5 | 86 | . | . | . | .

From PubChem BioAssay
